Measurements taken from publication PMC3779694 (Hepatology (Baltimore, Md.), 2011).

Tests used:
adults with NASH [1] = experiment: Treatment-emergent grade 3 or 4 laboratory abnormalities, phase 2 trial
hepatitis C subjects = conditions: human, in vivo; cited from earlier work
[2] = Steady-state plasma pharmacokinetics of GS-9450; type: in vivo, human
How it was run: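 Plasma was assayed with a validated bioanalytical method. Steady-state Cmax, Tmax, T1/2 and AUCtau came from weeks 2–4 profiles by noncompartmental analysis. Trough samples were taken at weeks 1–4 and follow-up week 1. Dose proportionality of AUCtau and Cmax was tested by a power model across all fasted doses.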

[3] = system: patients with chronic hepatitis C virus (HCV) infection; conditions: short-term treatment; cited from earlier work
adults with NASH [4] = experiment: Serum ALT, phase 2 placebo-controlled trial of GS-9450 for 4 weeks; type: in vivo, human; conditions: for ALT, %Change at Week 4 / ALT, Change at Week 2 / ALT, Change at Week 4: mean (SD); for Observed change from baseline to week 4 in ALT, Difference T − R / Percent change from baseline to week 4 in ALT, Difference T − R / Observed change from baseline to week 4 in ALT, Least Squares Means GS-9450 (T) / Percent change from baseline to week 4 in ALT, Least Squares Means GS-9450 (T): ANCOVA model
adults with NASH [5] = experiment: Adverse events, phase 2 trial; type: in vivo, human
[6] = 1 mg (n = 26), during treatment
[7] = 5 mg (n = 26), during treatment

SMILES: CC(C)[C@@]1(C(=O)N[C@H]2CC(=O)O[C@]2(O)CF)CC(c2nccc3ccccc23)=NO1 [GS-9450]
- treatment-emergent grade 3 elevated ALT, subjects (adults with NASH [1]; 1 mg, on-treatment): one subject
- treatment-emergent grade 3 elevated AST, subjects (adults with NASH [1]; 5 mg): one subject
- treatment-emergent grade 3 or 4 elevated serum lipase, subjects (adults with NASH [1]; 5 mg): one subject
- treatment-emergent grade 3 or 4 ALT elevations during dosing (adults with NASH [1]; 5, 10, or 40 mg daily, 75 patients): No treatment-emergent grade 3 or 4 ALT elevations
- drug-induced liver injury (hepatitis C subjects): episodes of drug-induced liver injury attributable to GS-9450 occurred
- time by which steady state had been reached ([2]; daily dosing, all dose groups): 2–4 weeks
- median Tmax ([2]; fasting conditions, steady state, plasma): 2 to 3 h
- Cmax dose proportionality ([2]; from 1 to 40 mg): dose-proportional
- effect on ALT levels [3]: reductions in alanine aminotransferase (ALT) levels
- ALT, %Change at Week 4 (adults with NASH [4]; 1 mg once daily): −8 (41) %
- ALT, Change at Week 2 (adults with NASH [4]; 1 mg once daily): −17 (31) U/L
- ALT, Change at Week 4 (adults with NASH [4]; 1 mg once daily): −14 (40) U/L
- Observed change from baseline to week 4 in ALT, Difference T − R (adults with NASH [4]; 1 mg vs. pooled placebo): −11 U/L
- Percent change from baseline to week 4 in ALT, Difference T − R (adults with NASH [4]; 1 mg vs. pooled placebo): −6%
- Observed change from baseline to week 4 in ALT, Least Squares Means GS-9450 (T) (adults with NASH [4]; 1 mg): −15 U/L
- Percent change from baseline to week 4 in ALT, Least Squares Means GS-9450 (T) (adults with NASH [4]; 1 mg): −8%
- ALT, %Change at Week 4 (adults with NASH [4]; 5 mg once daily): −28 (21) %
- ALT, Change at Week 2 (adults with NASH [4]; 5 mg once daily): −35 (18) U/L
- ALT, Change at Week 4 (adults with NASH [4]; 5 mg once daily): −30 (26) U/L
- Observed change from baseline to week 4 in ALT, Difference T − R (adults with NASH [4]; 5 mg vs. pooled placebo): −25 U/L
- Percent change from baseline to week 4 in ALT, Difference T − R (adults with NASH [4]; 5 mg vs. pooled placebo): −26%
- Observed change from baseline to week 4 in ALT, Least Squares Means GS-9450 (T) (adults with NASH [4]; 5 mg): −29 U/L
- Percent change from baseline to week 4 in ALT, Least Squares Means GS-9450 (T) (adults with NASH [4]; 5 mg): −28%
- ALT, %Change at Week 4 (adults with NASH [4]; 10 mg once daily): −30 (20) %
- ALT, Change at Week 2 (adults with NASH [4]; 10 mg once daily): −37 (23) U/L
- ALT, Change at Week 4 (adults with NASH [4]; 10 mg once daily): −30 (26) U/L
- Observed change from baseline to week 4 in ALT, Difference T − R (adults with NASH [4]; 10 mg vs. pooled placebo): −28 U/L
- Percent change from baseline to week 4 in ALT, Difference T − R (adults with NASH [4]; 10 mg vs. pooled placebo): −28%
- Observed change from baseline to week 4 in ALT, Least Squares Means GS-9450 (T) (adults with NASH [4]; 10 mg): −32 U/L
- Percent change from baseline to week 4 in ALT, Least Squares Means GS-9450 (T) (adults with NASH [4]; 10 mg): −31%
- mean (SD) ALT decrease from baseline to week 4 (adults with NASH [4]; 40 mg): 47 (43) U/L
- ALT, %Change at Week 4 (adults with NASH [4]; 40 mg once daily): −43 (19) %
- ALT, Change at Week 2 (adults with NASH [4]; 40 mg once daily): −46 (46) U/L
- ALT, Change at Week 4 (adults with NASH [4]; 40 mg once daily): −47 (43) U/L
- Observed change from baseline to week 4 in ALT, Difference T − R (adults with NASH [4]; 40 mg vs. pooled placebo): −39 U/L
- Percent change from baseline to week 4 in ALT, Difference T − R (adults with NASH [4]; 40 mg vs. pooled placebo): −40%
- mean ALT change from baseline at follow-up week 2 (adults with NASH [4]; 40 mg, off treatment): 16 IU/L
- mean ALT change from baseline at follow-up week 3 (adults with NASH [4]; 40 mg, off treatment): 13 IU/L
- mean ALT change from baseline at follow-up week 4 (adults with NASH [4]; 40 mg, off treatment): 12 IU/L
- proportion of subjects with normal ALT at week 4 (adults with NASH [4]; 40 mg, 0% at baseline, normal 43 U/L males, 34 U/L females): 35%
- mean absolute ALT value at week 4 (adults with NASH [4]; 40 mg, 106 U/L at baseline): 62 U/L
- Observed change from baseline to week 4 in ALT, Least Squares Means GS-9450 (T) (adults with NASH [4]; 40 mg): −43 U/L
- Percent change from baseline to week 4 in ALT, Least Squares Means GS-9450 (T) (adults with NASH [4]; 40 mg): −42%
- nonresponders at week 4 (decrease in ALT of <10% relative to baseline) (adults with NASH [4]; 40 mg, two subjects): 8%
- time after stopping study medication until ALT reduction was offset (adults with NASH [4]; off-treatment follow-up): ≤ 1 week
- ALT mean (SD) changes from baseline at week 4 (adults with NASH [4]; range across the GS-9450 groups (1-40 mg)): −14 (40) to −47 (43) U/L
- frequency of treatment-emergent AEs during the 4-week on-treatment period (adults with NASH [5]; 1 mg): 77%
- Abdominal pain (adults with NASH [5]; [6]): 1 (4) n (%)
- Abdominal pain upper (adults with NASH [5]; [6]): 1 (4) n (%)
- Arthralgia (adults with NASH [5]; [6]): 1 (4) n (%)
- Asthenia (adults with NASH [5]; [6]): 1 (4) n (%)
- Back pain (adults with NASH [5]; [6]): 1 (4) n (%)
- Constipation (adults with NASH [5]; [6]): 2 (8) n (%)
- Diarrhea (adults with NASH [5]; [6]): 2 (8) n (%)
- Dizziness (adults with NASH [5]; [6]): 2 (8) n (%)
- Dry mouth (adults with NASH [5]; [6]): 1 (4) n (%)
- Dyspepsia (adults with NASH [5]; [6]): 2 (8) n (%)
- Fatigue (adults with NASH [5]; [6]): 6 (23) n (%)
- Gastroesophageal reflux disease (adults with NASH [5]; [6]): 0 n (%)
- Headache (adults with NASH [5]; [6]): 4 (15) n (%)
- Nasopharyngitis (adults with NASH [5]; [6]): 2 (8) n (%)
- Nausea (adults with NASH [5]; [6]): 3 (12) n (%)
- No. of subjects with at least one AE (adults with NASH [5]; [6]): 20 (77) n (%)
- Pain in extremity (adults with NASH [5]; [6]): 1 (4) n (%)
- Somnolence (adults with NASH [5]; [6]): 1 (4) n (%)
- Total no. of events (AEs) (adults with NASH [5]; [6]): 62
- frequency of treatment-emergent AEs during the 4-week on-treatment period (adults with NASH [5]; 5 mg): 85%
- Abdominal pain (adults with NASH [5]; [7]): 2 (8) n (%)
- Abdominal pain upper (adults with NASH [5]; [7]): 1 (4) n (%)
- Arthralgia (adults with NASH [5]; [7]): 3 (12) n (%)
- Asthenia (adults with NASH [5]; [7]): 1 (4) n (%)
- Back pain (adults with NASH [5]; [7]): 2 (8) n (%)
- Constipation (adults with NASH [5]; [7]): 0 n (%)
- Diarrhea (adults with NASH [5]; [7]): 6 (23) n (%)
- Dizziness (adults with NASH [5]; [7]): 0 n (%)
- Dry mouth (adults with NASH [5]; [7]): 0 n (%)
- Dyspepsia (adults with NASH [5]; [7]): 2 (8) n (%)
- Fatigue (adults with NASH [5]; [7]): 5 (19) n (%)
- Gastroesophageal reflux disease (adults with NASH [5]; [7]): 0 n (%)
- Headache (adults with NASH [5]; [7]): 7 (27) n (%)
- Nasopharyngitis (adults with NASH [5]; [7]): 0 n (%)
